Among all 2,500 compounds or so, about 460 (18%) were called active. A selection follows. A number with no mark means an inactive call.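 How the source made its calls: active means mean activation above a cutoff of low control average plus 3 SD from the earlier screen (cut at about 12% in these data); inactive means the rest.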
test: IANBD-channel fluorescence artefacts in buffer – biochemical, artefact control for cardiac RTF calcium sensitizer project, confirmation (AID 504382); conditions: IANBD fluorescence interference counterscreen, EC20 Ca2+, at 7.2 µM, stronger effect = higher value, scaled: EC20 calcium 0, EC100 calcium 100
Outline: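 Technique: fluorescence, 480/540 nm / Medium: MOPS-based buffer with KCl, MgCl2, EGTA, NTA, DTT, pH 7.2 / Probe or stimulus: calcium at EC20 level, 0.472 mM final / Repeats: triplicate wells per compound / Times: 15 min compound exposure at 25 °C / Measure: compound fluorescence interference relative to control well signal range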

Row | SMILES | fluorescence artifact activation
1 | CC(C)CNC(=S)NC(=O)c1ccccc1Cl | 32.2% (active)
2 | CS(=O)(=O)N(CC(=O)NCCSCc1ccccc1)c1ccccc1 | 0.13%
3 | O=C(OCCN1CCCCC1)c1ccccc1Br | -0.03%
4 | Cc1ccc(C2NC(=O)c3c(sc4c3CCN(C)C4)N2)s1 (centres undefined) | 0%
5 | CCN(CC)c1ccc(/C=N/OCC(=O)Nc2cccc(C)c2)cc1 | 0.61%
6 | CCOC(=O)c1[nH]cnc1C(=O)Nc1ccccn1 | 0.74%
7 | OCC[n+]1ccc(/C=C/c2c[nH]c3ccccc23)cc1 | 0%
8 | Cc1ccccc1Nc1nnc(SCC(=O)c2cc3ccccc3o2)s1 | -0.07%
9 | CCOC(=O)Cn1nc2sc3ccccc3n2c(=O)c1=O | -0.05%
10 | COc1ccc(Nc2nc3ccc(C)cc3cc2C#N)c(OC)c1 | 0.04%
11 | Cc1noc(C)c1C(=O)Nc1nc2ccccc2s1 | 38.5% (active)
12 | Cc1c(/C=N/O)c2ccccn2c1C=O | 0.97%
13 | CSC1=NSC2=NC(=O)/C(=C/c3coc4ccccc4c3=O)C(=N)N12 | 0.27%
14 | Cn1ncc(N=Cc2c(O)ccc3ccccc23)c1C(=O)Nc1cccc(Cl)c1 | 0.09%
15 | COc1ccccc1C(=O)NNC(=O)CCCN1C(=O)/C(=C/c2cccs2)SC1=S | -0.02%
16 | O=C(NC1CCCCC1)c1cc2nc3c(c(C(F)(F)F)n2n1)CCCC3 | 7.01%
17 | Cc1cc(/C=C2/NC(=O)N(Cc3ccccc3F)C2=O)c(C)n1C | 5.71%
18 | O=C(NCC(=O)N(Cc1cccs1)C(C(=O)NC1CCCCC1)c1ccncc1)c1ccco1 (centres undefined) | 0.04%
19 | Cc1cc(Cl)ccc1OCC(=O)Nc1nc(-c2cccs2)cs1 | 0.04%
20 | C=CCN1C(=O)C(Cc2cccc(Cl)c2)S/C1=N/N=C/c1ccco1 (centres undefined) | 0.07%
21 | C=CCOc1ccc(C2OC34CCCCC3C(C#N)(C#N)C2(C#N)C(=N)O4)cc1 (centres undefined) | 0.84%
22 | COC(=O)CCc1c(C)c(C(=O)c2cc(F)c(F)c(F)c2F)c2ccccn12 | -0.04%
23 | COc1ccc(N=C2NC(=O)S/C2=C\c2ccc(N(C)C)cc2)cc1 | 9.11%

Row | SMILES | fluorescence artifact activation
24 | CC1=C(C(=O)OCCCCCl)C(c2cc3c(cc2Br)OCO3)NC(=O)N1 (centres undefined) | -0.02%
25 | Cc1ccc2c(CN3CCCc4ccccc43)cc(=O)oc2c1C | -0.04%
26 | O=C(c1ccc(Cl)cc1)n1cnc2ccccc21 | 0.21%
27 | CCOc1ccc(CN2CCN(C/C=C/c3ccc(OC)cc3)CC2CCO)cc1 (centres undefined) | 0.09%
28 | O=C(CC1SC(N2CCCCC2)=NC1=O)Nc1ccc(C(=O)NCc2ccccc2)cc1 (centres undefined) | 3.4%
29 | CC(C(=O)c1ccc(Br)cc1)[n+]1cccc2ccccc21 (centres undefined) | 11.8% (active)
30 | CCOC(=O)/C(C#N)=C\c1ccc(N2CCN(C/C=C/c3ccccc3)CC2)cc1 | 0.17%
31 | CCN(CC)c1ccc2cc(S(=O)(=O)c3ccc(Cl)cc3)c(=O)oc2c1 | 156% (active)
32 | CCN(C(=O)c1cc2ccccc2oc1=O)c1ccccc1 | 1.56%
33 | CN(C(=O)C1CCC1C(=O)O)c1nc(-c2ccc(Cl)s2)cs1 (centres undefined) | 21.3% (active)
34 | CC(Sc1nnc(NCc2ccccc2)s1)C(=O)Nc1ccc2c(c1)C(=O)c1ccccc1C2=O (centres undefined) | 49% (active)
35 | Cc1cc(/C=C2\SC(=S)N(Cc3ccco3)C2=O)c(C)n1-c1ccccc1 | 3.1%
36 | CCCN1C(=O)S/C(=C\c2ccc(N3CCOCC3)o2)C1=O | 0.73%
37 | CC(=O)N1CCN(S(=O)(=O)c2cccc(C(=O)NNC(=O)c3ccc(Br)cc3)c2)CC1 | 0.4%
38 | O=S(=O)(c1ccc(F)cc1)N1CN(Cc2ccco2)c2nc3ccccc3nc21 | 8.07%
39 | COc1ccc(N2C(=O)C3C(C2=O)C(C(=O)c2ccc(Cl)cc2)N2CCCC32)cc1 (centres undefined) | 2.56%
40 | CC(=O)Nc1ccc2cc3ccc(NC(C)=O)cc3nc2c1 | 11.6%
41 | CCCOc1cc(N(CC)CC)ccc1/C=C(/C#N)c1nc2ccc(C)cc2[nH]1 | 12.4% (active)
42 | O=C1S/C(=C/c2ccc(N3CCOCC3)o2)C(=O)N1Cc1c(F)cccc1Cl | 5.76%
43 | CCCC(CCC(=O)Nc1ccc(S(N)(=O)=O)cc1)C(=O)O (centres undefined) | 0.96%
44 | CCn1c(CSCc2ccccc2)n[nH]c1=S | 0.18%
45 | COC(=O)C1=C(C(=O)OC)[C@@H]2Nc3ccccc3[C@@]23C[C@@H](C(=O)OC)N(C(=O)c2cccs2)C3=N1 | 11.6%
46 | CN1CCCC(OC(=O)c2ccccc2Br)C1 (centres undefined) | 20.7% (active)

Row | SMILES | fluorescence artifact activation
47 | COc1ccc(/C=N/NC(=O)Cn2c(Cc3ccc(OC)c(OC)c3)nc3ccccc32)cc1 | 1.63%
48 | CCC(CC)c1nc(C#N)c(NC(C)c2ccccc2)o1 (centres undefined) | 0%
49 | Cn1cccc1Cc1nnc(SCC(=O)Nc2ccc(F)cc2F)n1-c1ccc(F)cc1 | 1.86%
50 | CCOc1cc(/C=C(\C#N)c2nc(-c3cccs3)c(NC(C)=O)s2)ccc1O | -0.03%
51 | O=C(Nc1ccc2c(c1)OCO2)c1ccc2c(c1)OCO2 | 8.95%
52 | CC(C)Cn1c(N)c(C(=O)COC(=O)c2cc(F)cc(F)c2)c(=O)n(C)c1=O | 40.2% (active)
53 | COCCN1C(=O)N[C@@H](c2cccc(C(F)(F)F)c2)C(C(=O)OC)=C1C | 13.5% (active)
54 | O=C(c1cn(-c2ccccc2)nc1-c1ccc(Br)cc1)N1CCOCC1 | 0.32%
55 | CC(C)(C)c1ccc(C(=O)Nc2cccc3ncccc23)cc1 | 0.15%
56 | Cn1ncc2c(O/N=C(\N)c3ccc(C(F)(F)F)cc3)ncnc21 | 18.5% (active)
57 | COc1ccccc1-c1sc2ccccc2c1-c1ccc(Br)nc1 | 0.93%
58 | CCOC(=O)N1CCN(C(=S)Nc2ccccc2C)CC1 | 7.89%
59 | CCN(CC(=O)Nc1ccccc1C(F)(F)F)C(=O)c1ccc(-n2nc(C)c(CCC(=O)OC)c2C)cc1 | 8.41%
60 | O=C1c2ccccc2-c2onc3ccc(Oc4ccccc4)c1c23 | 0.44%
61 | CN(C)/C=C1\SC(=S)N(c2ccc(Br)cc2)C1=O | 43.8% (active)
62 | COc1ccc(/C=C/C(=O)c2nc3ccccc3n2CC(=O)c2ccc(OC)cc2)cc1 | -0.1%
63 | Cc1ccc(C)c(NC(=O)CCN2CCOCC2)c1 | -0.02%
64 | O=C(NCC(=O)N(CC1CCCO1)C1(C(=O)NC2CCCCC2)CCCCC1)c1ccccc1 (centres undefined) | -0.09%
65 | Cn1cccc1/C=C1\CCC/C(=C\c2cccn2C)C1=O | 0.94%
66 | CN(C)/C=C1\C=C2C(=O)c3ccccc3N2C1=O | 21% (active)
67 | Cn1c(CCNC(=O)c2ccco2)nc2ccccc21 | 350% (active)
68 | O=C(O)c1cccc2c1C(=O)c1ccc(N3CCCC3)cc1S2(=O)=O | -0.07%
69 | O=C(Nc1ccccc1OC(=O)c1ccccc1)c1ccccc1 | 45% (active)

Row | SMILES | fluorescence artifact activation
70 | S=C(NCCCN1CCOCC1)Nc1ccc(-c2nc3ccccc3[nH]2)cc1 | 0.17%
71 | CC1CCN(c2ccc3c(c2)S(=O)(=O)c2cccc(C(=O)NC4CCCCC4)c2C3=O)CC1 | 0.04%
72 | COc1ccc(-n2c(O)c(/C=N/NS(=O)(=O)c3ccc(C)c([N+](=O)[O-])c3)c3ccccc3c2=O)cc1OC | -0.02%
73 | Nc1ccc2nc3c(=O)[nH]c(=S)[nH]c3nc2c1 | 6.07%
74 | Cc1ccccc1C(=O)NCCCc1ccccc1 | 0.02%
75 | COc1ccc(-n2c(O)c(/C=N/NS(=O)(=O)c3cc(C)ccc3C)c3ccccc3c2=O)cc1OC | 0.84%
76 | Cc1ccc(Cl)c(NC(=O)CN(C)CC(=O)Nc2ccc(F)c(F)c2F)c1Cl | 0.02%
77 | Cc1ccccc1C(=O)c1cccn1CC(=O)NCCCN1CC(C)CC(C)C1 (centres undefined) | 0.1%
78 | CCOP(=O)(OCC)/C(=N/OC(=O)c1ccc(OC)cc1)C(N)=O | 0.15%
79 | COc1ccc(-n2nnnc2SCC(=O)c2cc3ccccc3o2)cc1 | 12.4% (active)
80 | C=CCn1cc(/C=C/c2cc[n+](C)cc2)c2ccccc21 | 0.14%
81 | O=C1CCCC(=NNC(=O)c2cc3ccccc3cc2O)C1 | 0.08%
82 | O=[N+]([O-])c1cc(-c2nc(-c3ccncc3)no2)ccc1Cl | -0.06%
83 | O=C1c2ccccc2C(=O)N1c1ccc(Cc2ccncc2)cc1 | 5.28%
84 | O=C1S/C(=C\c2ccc(N3CCOCC3)o2)C(=O)N1c1ccccc1 | 22.4% (active)
85 | N#Cc1cc(C(=O)c2ccccc2O)cn(-c2nccs2)c1=O | 12.1% (active)
86 | Cc1ccc(NC(=O)/C(C#N)=C/c2ccc(C)s2)c(C)c1 | 0.06%
87 | COc1cc(NC(=O)CSc2ccccc2)c(C(=O)O)cc1OC | 3.35%
88 | COC(=O)C(=N/Nc1ccccc1C(=O)OC)/C(C)=N/O | 6.02%
89 | Nc1nc2ccccc2n1CCOc1ccc(Br)cc1 | 0.41%

— PubChem BioAssay AID504382 (The Scripps Research Institute Molecular Screening Center, 2011)
